Experiments:
CDK5 = details: cited from earlier work
[1] = tested on: advanced/metastatic solid tumors; assay: Antitumor activity; assay type: in vivo, human
Outline: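 Adults (≥18 y) with relapsed or refractory solid tumours and no standard therapy, ECOG 0–1, take the test compound as capsules orally once daily for 7 consecutive days in 2-week cycles (S1). Patients stay on study until progression, refusal or unacceptable toxicity. Disease is assessed by RECIST every 8 weeks and at study discontinuation.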

Plasma pharmacokinetics = assay type: in vivo, human; details: for AUC(0-t) / Cmax / Vd/F / half-life: human, plasma, oral; for Vd/F: Vz/F
Outline: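 The test compound is given orally once daily for 7 days in 2-week cycles (S1). Plasma is sampled in cycle 1 on days 1, 2, 4, 7, 8 and 9, and in cycle 2 on days 1, 4 and 7. Cycle 1 day 1 is sampled from 30 min to 24 h after dosing and day 7 from 30 min to 96 h. Parent and metabolite are measured by validated LC-MS-MS, with calibration ranges of 0.00109–1.09 and 0.00105–1.05 μM respectively.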

CDK2/Cyclin A complex = details: read-out: IC50, CDK2/Cyclin A complex; cited from earlier work
[2] = tested on: CDK related biomarkers Cyclin A2, Cyclin B1 and Ki67; assay: Pharmacodynamics: qRT-PCR on skin biopsies; assay type: in vivo, human; details: pre- vs post-treatment
CDK2 = details: cited from earlier work
CDK7 = details: cited from earlier work

CNC(=O)c1nn(C)c2c1C(C)(C)Cc1cnc(Nc3ccc(N4CCN(C)CC4)cc3)nc1-2 [PHA-848125AC, N,1,4,4-tetramethyl-8-{[4-(4-methylpiperazin-1-yl)phenyl]amino}-4,5-dihydro-1H-pyrazolo [4,3-h]quinazoline-3-carboxamide]
inhibitory activity towards CDK5 (CDK5): inhibitory activity
duration of stabilization ([1]; CRC patient, 150 mg/day, S1): 55.6 weeks
duration of stabilization ([1]; NSCLC patient, 200 mg/day, S1): 24.6 weeks
objective response ([1]; S1): No objective response
patients discontinued for lack of efficacy ([1]; S1 N=22): 81.8%
patients discontinued for lack of efficacy ([1]; S2 N=15): 86.7%
duration of stabilization ([1]; carcinoid patient, 180 mg/day, S2): 29.1 weeks
duration of stabilization ([1]; pancreatic adenocarcinoma patient, 180 mg/day, S2): 39.3 weeks
CL/F (Plasma pharmacokinetics; S1 50 mg/day, mean±SD, n=2): 19.7 ± 4.35 L/h
CL/F (Plasma pharmacokinetics; S1 100 mg/day, mean±SD, n=6): 13.7 ± 6.49 L/h
CL/F (Plasma pharmacokinetics; S1 200 mg/day, mean±SD, n=6): 15.2 ± 2.44 L/h
CL/F (Plasma pharmacokinetics; S1 300 mg/day, n=1): 7.78 L/h
CL/F (Plasma pharmacokinetics; S2 150 mg/day, mean±SD, n=4): 16.4 ± 6.16 L/h
CL/F (Plasma pharmacokinetics; S2 200 mg/day, mean±SD, n=3): 12.7 ± 1.60 L/h
accumulation factor after repeated administrations (Plasma pharmacokinetics; both schedules): 3
AUC(0-t) (Plasma pharmacokinetics; 50 mg/day, AUC0-24, S1 50 mg/day, Day 1, mean±SD, n=3): 2.5 ± 0.6 µM·h
AUC(0-t) (Plasma pharmacokinetics; 50 mg/day, AUC0-24, S1 50 mg/day, Day 7, mean±SD, n=3): 6.8 ± 2.2 µM·h
AUC(0-t) (Plasma pharmacokinetics; 50 mg/day, AUCt, S1 50 mg/day, Day 7, mean±SD, n=3): 11.7 ± 5.4 µM·h
Cmax (Plasma pharmacokinetics; 50 mg/day, S1 50 mg/day, Day 1, mean±SD, n=3): 200 ± 100 nM
Cmax (Plasma pharmacokinetics; 50 mg/day, S1 50 mg/day, Day 7, mean±SD, n=3): 400 ± 200 nM
Vd/F (Plasma pharmacokinetics; 50 mg/day, S1 50 mg/day, mean±SD, n=2): 707 ± 39.8 L
half-life (Plasma pharmacokinetics; 50 mg/day, t1/2,z, S1 50 mg/day, mean±SD, n=2): 25.3 ± 4.18 h
AUC(0-t) (Plasma pharmacokinetics; 100 mg/day, AUC0-24, S1 100 mg/day, Day 1, mean±SD, n=6): 6 ± 2.2 µM·h
AUC(0-t) (Plasma pharmacokinetics; 100 mg/day, AUC0-24, S1 100 mg/day, Day 7, mean±SD, n=6): 20 ± 11 µM·h
AUC(0-t) (Plasma pharmacokinetics; 100 mg/day, AUCt, S1 100 mg/day, Day 7, mean±SD, n=6): 43.4 ± 26.8 µM·h
Cmax (Plasma pharmacokinetics; 100 mg/day, S1 100 mg/day, Day 1, mean±SD, n=6): 400 ± 100 nM
Cmax (Plasma pharmacokinetics; 100 mg/day, S1 100 mg/day, Day 7, mean±SD, n=6): 1200 ± 500 nM
Vd/F (Plasma pharmacokinetics; 100 mg/day, S1 100 mg/day, mean±SD, n=6): 840 ± 550 L
half-life (Plasma pharmacokinetics; 100 mg/day, t1/2,z, S1 100 mg/day, mean±SD, n=6): 42.9 ± 15.9 h
AUC(0-t) (Plasma pharmacokinetics; 150 mg/day, AUC0-24, S1 150 mg/day, Day 1, mean±SD, n=6): 8.8 ± 2.6 µM·h
AUC(0-t) (Plasma pharmacokinetics; 150 mg/day, AUC0-24, S1 150 mg/day, Day 7, mean±SD, n=6): 25 ± 8.6 µM·h
AUC(0-t) (Plasma pharmacokinetics; 150 mg/day, AUC0-24, S2 150 mg/day, Day 1, mean±SD, n=4): 7.2 ± 2.8 µM·h
AUC(0-t) (Plasma pharmacokinetics; 150 mg/day, AUC0-24, S2 150 mg/day, Day 18, mean±SD, n=4): 23 ± 9.5 µM·h
AUC(0-t) (Plasma pharmacokinetics; 150 mg/day, AUCt, S1 150 mg/day, Day 7, mean±SD, n=6): 46.5 ± 19.4 µM·h
AUC(0-t) (Plasma pharmacokinetics; 150 mg/day, AUCt, S2 150 mg/day, Day 18, mean±SD, n=4): 54.6 ± 25.1 µM·h
Cmax (Plasma pharmacokinetics; 150 mg/day, S1 150 mg/day, Day 1, mean±SD, n=6): 700 ± 200 nM
Cmax (Plasma pharmacokinetics; 150 mg/day, S1 150 mg/day, Day 7, mean±SD, n=6): 1500 ± 500 nM
Cmax (Plasma pharmacokinetics; 150 mg/day, S2 150 mg/day, Day 1, mean±SD, n=4): 400 ± 100 nM
Cmax (Plasma pharmacokinetics; 150 mg/day, S2 150 mg/day, Day 18, mean±SD, n=4): 1200 ± 300 nM
Vd/F (Plasma pharmacokinetics; 150 mg/day, S2 150 mg/day, mean±SD, n=4): 1010 ± 456 L
half-life (Plasma pharmacokinetics; 150 mg/day, t1/2,z, S1 150 mg/day, mean±SD, n=6): 33.1 ± 9.53 h
half-life (Plasma pharmacokinetics; 150 mg/day, t1/2,z, S2 150 mg/day, mean±SD, n=4): 43.1 ± 10.7 h
AUC(0-t) (Plasma pharmacokinetics; 180 mg/day, AUC0-24, S2 180 mg/day, Day 1, mean±SD, n=4): 7 ± 2.1 µM·h
AUC(0-t) (Plasma pharmacokinetics; 180 mg/day, AUC0-24, S2 180 mg/day, Day 18, mean±SD, n=4): 17 ± 8.8 µM·h
AUC(0-t) (Plasma pharmacokinetics; 180 mg/day, AUCt, S2 180 mg/day, Day 18, mean±SD, n=4): 35.1 ± 26.3 µM·h
Cmax (Plasma pharmacokinetics; 180 mg/day, S2 180 mg/day, Day 1, mean±SD, n=4): 500 ± 200 nM
Cmax (Plasma pharmacokinetics; 180 mg/day, S2 180 mg/day, Day 18, mean±SD, n=4): 1100 ± 500 nM
half-life (Plasma pharmacokinetics; 180 mg/day, t1/2,z, S2 180 mg/day, mean±SD, n=4): 23.5 ± 8.42 h
AUC(0-t) (Plasma pharmacokinetics; 200 mg/day, AUC0-24, S1 200 mg/day, Day 1, mean±SD, n=6): 9.6 ± 3.6 µM·h
AUC(0-t) (Plasma pharmacokinetics; 200 mg/day, AUC0-24, S1 200 mg/day, Day 7, mean±SD, n=6): 29 ± 4.5 µM·h
AUC(0-t) (Plasma pharmacokinetics; 200 mg/day, AUC0-24, S2 200 mg/day, Day 1, mean±SD, n=3): 12 ± 6.3 µM·h
AUC(0-t) (Plasma pharmacokinetics; 200 mg/day, AUC0-24, S2 200 mg/day, Day 18, mean±SD, n=3): 35 ± 4.6 µM·h
AUC(0-t) (Plasma pharmacokinetics; 200 mg/day, AUCt, S1 200 mg/day, Day 7, mean±SD, n=6): 63.5 ± 9.04 µM·h
AUC(0-t) (Plasma pharmacokinetics; 200 mg/day, AUCt, S2 200 mg/day, Day 18, mean±SD, n=3): 63.6 ± 17.5 µM·h
Cmax (Plasma pharmacokinetics; 200 mg/day, S1 200 mg/day, Day 1, mean±SD, n=6): 700 ± 300 nM
Cmax (Plasma pharmacokinetics; 200 mg/day, S1 200 mg/day, Day 7, mean±SD, n=6): 1700 ± 200 nM
Cmax (Plasma pharmacokinetics; 200 mg/day, S2 200 mg/day, Day 1, mean±SD, n=3): 1000 ± 400 nM
Cmax (Plasma pharmacokinetics; 200 mg/day, S2 200 mg/day, Day 18, mean±SD, n=3): 2500 ± 500 nM
Vd/F (Plasma pharmacokinetics; 200 mg/day, S1 200 mg/day, mean±SD, n=6): 721 ± 207 L
Vd/F (Plasma pharmacokinetics; 200 mg/day, S2 200 mg/day, mean±SD, n=3): 473 ± 68.4 L
half-life (Plasma pharmacokinetics; 200 mg/day, t1/2,z, S1 200 mg/day, mean±SD, n=6): 32.4 ± 4.79 h
half-life (Plasma pharmacokinetics; 200 mg/day, t1/2,z, S2 200 mg/day, mean±SD, n=3): 25.8 ± 1.46 h
AUC(0-t) (Plasma pharmacokinetics; 300 mg/day, AUC0-24, S1 300 mg/day, Day 1, n=1): 23 µM·h
AUC(0-t) (Plasma pharmacokinetics; 300 mg/day, AUC0-24, S1 300 mg/day, Day 7, n=1): 84 µM·h
AUC(0-t) (Plasma pharmacokinetics; 300 mg/day, AUCt, S1 300 mg/day, Day 7, n=1): 168 µM·h
Cmax (Plasma pharmacokinetics; 300 mg/day, S1 300 mg/day, Day 1, n=1): 1200 nM
Cmax (Plasma pharmacokinetics; 300 mg/day, S1 300 mg/day, Day 7, n=1): 5100 nM
Vd/F (Plasma pharmacokinetics; 300 mg/day, S1 300 mg/day, n=1): 348 L
half-life (Plasma pharmacokinetics; 300 mg/day, t1/2,z, S1 300 mg/day, n=1): 31 h
half-life (Plasma pharmacokinetics; half-life, terminal, overall): ~33 h
oral absorption (Plasma pharmacokinetics; in vivo, po): good oral absorption
IC50 (CDK2/Cyclin A complex): 45 nM
modulation of CDK related biomarkers Cyclin A2, Cyclin B1 and Ki67 [2]: down modulation
inhibitory activity towards CDK2 (CDK2): inhibitory activity
inhibitory activity towards CDK7 (CDK7): inhibitory activity
